Legend:
[1] = tested on: Rattus norvegicus; assay: Ex vivo displacement of [3H]ketanserin from 5HT2A receptor in Sprague-Dawley rat cerebral cortex at 10 mg/kg, po by imaging analysis; format: functional
Method in brief: (§1)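 Rats were dosed orally (vehicle 0.5% HPMC) and brains removed 2 h later. 14 μm coronal sections were incubated with 1 nM [3H]ketanserin in 50 mM Tris-HCl with 10 mM MgCl2, pH 7.5, for 10 min at room temperature. Nonspecific binding with 10 μM mianserin. Phosphoimager read after 7 days; occupancy measured in cortex.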

[2] = tested on: Rattus norvegicus; assay: Ex vivo displacement of [3H]ketanserin from 5HT2A receptor in Sprague-Dawley rat cerebral cortex at 3 mg/kg, po by imaging analysis; format: functional; method in brief: as §1
[3] = Plasma concentration at Tmax in Sprague-Dawley rat hypnotic model at 10 mg/kg, po administered during active phase; format: ADME, organism-based; design: dose 10 mg/kg, route oral
[4] = target: Voltage-gated inwardly rectifying potassium channel KCNH2 (Homo sapiens, UniProt Q12809); assay: Displacement of [3H]dofetilide from human ERG by scintillation proximity assay
Sequence of Voltage-gated inwardly rectifying potassium channel KCNH2 (Q12809 whole entry): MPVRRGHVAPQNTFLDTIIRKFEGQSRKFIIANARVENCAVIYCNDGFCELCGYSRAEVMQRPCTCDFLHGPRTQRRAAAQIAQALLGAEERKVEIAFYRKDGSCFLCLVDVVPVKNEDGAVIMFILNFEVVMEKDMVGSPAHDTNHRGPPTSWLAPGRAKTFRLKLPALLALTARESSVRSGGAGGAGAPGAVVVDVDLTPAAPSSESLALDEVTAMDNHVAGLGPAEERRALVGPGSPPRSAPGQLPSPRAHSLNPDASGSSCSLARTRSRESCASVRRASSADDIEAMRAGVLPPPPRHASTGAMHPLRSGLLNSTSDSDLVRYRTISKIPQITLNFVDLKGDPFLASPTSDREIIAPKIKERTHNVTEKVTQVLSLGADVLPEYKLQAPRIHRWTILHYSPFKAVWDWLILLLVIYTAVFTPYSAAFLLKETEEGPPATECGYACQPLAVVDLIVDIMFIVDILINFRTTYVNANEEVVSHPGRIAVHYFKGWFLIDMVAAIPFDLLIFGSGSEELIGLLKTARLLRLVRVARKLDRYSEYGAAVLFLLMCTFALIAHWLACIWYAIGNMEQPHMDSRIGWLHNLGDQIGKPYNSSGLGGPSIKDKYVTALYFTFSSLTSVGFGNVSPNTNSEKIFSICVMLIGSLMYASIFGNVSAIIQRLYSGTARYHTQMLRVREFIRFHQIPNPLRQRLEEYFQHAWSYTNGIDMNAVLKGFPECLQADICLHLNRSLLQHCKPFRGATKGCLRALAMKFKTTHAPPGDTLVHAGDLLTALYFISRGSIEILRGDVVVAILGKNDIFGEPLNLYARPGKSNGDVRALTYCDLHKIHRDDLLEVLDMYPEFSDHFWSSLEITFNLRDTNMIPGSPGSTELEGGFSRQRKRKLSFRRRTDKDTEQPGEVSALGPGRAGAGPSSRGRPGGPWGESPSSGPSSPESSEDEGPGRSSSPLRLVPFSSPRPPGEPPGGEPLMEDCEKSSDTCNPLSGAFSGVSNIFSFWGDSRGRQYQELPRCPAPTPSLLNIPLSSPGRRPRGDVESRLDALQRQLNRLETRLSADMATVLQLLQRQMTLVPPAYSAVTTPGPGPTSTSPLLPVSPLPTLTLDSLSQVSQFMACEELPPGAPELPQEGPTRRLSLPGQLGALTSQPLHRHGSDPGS

[5] = Half life in Sprague-Dawley rat at 1 mg/kg, iv and 3 mg/kg, po; format: ADME, organism-based; conditions: in vivo
Method in brief: (§2)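 Male Sprague-Dawley rats, cassette dosing. Compounds were given as an iv bolus and as an oral suspension. Blood samples were taken at intervals up to 24 h, processed by protein precipitation and analysed by HPLC-MS/MS.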

[6] = Plasma concentration at Tmax in Sprague-Dawley rat hypnotic model at 1 mg/kg, po administered during active phase; format: ADME, organism-based; design: dose 1 mg/kg, route oral
[7] = target: Histamine H1 receptor (Rattus norvegicus, UniProt P31390); assay: Displacement of [3H]pyrilamine from histamine H1 receptor in Sprague-Dawley rat cortical membrane by liquid scintillation counting
Sequence of Histamine H1 receptor (P31390 whole entry): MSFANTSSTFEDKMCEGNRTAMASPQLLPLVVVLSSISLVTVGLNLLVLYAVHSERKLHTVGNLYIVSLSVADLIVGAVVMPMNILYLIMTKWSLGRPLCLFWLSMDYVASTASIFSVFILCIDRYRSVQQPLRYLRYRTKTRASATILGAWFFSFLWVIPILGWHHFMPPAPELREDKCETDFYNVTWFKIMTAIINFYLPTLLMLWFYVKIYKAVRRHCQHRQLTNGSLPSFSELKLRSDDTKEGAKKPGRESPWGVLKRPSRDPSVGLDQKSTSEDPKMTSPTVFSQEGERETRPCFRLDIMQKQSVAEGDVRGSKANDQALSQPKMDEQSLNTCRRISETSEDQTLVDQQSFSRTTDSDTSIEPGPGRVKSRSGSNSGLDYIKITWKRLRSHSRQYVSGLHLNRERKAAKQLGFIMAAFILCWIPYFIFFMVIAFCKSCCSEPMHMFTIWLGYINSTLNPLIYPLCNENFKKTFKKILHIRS
Method in brief: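 Cerebral cortex membranes from male Sprague-Dawley rats (200-250 g), 150 μg/well. Incubated with 0.6 nM [3H]pyrilamine in 50 mM HEPES, pH 7.4, for 2 h at room temperature. Filtered on PEI-soaked GF/B and counted by scintillation. Nonspecific binding with 10 μM cetirizine. Ki by Cheng-Prusoff; mean of two experiments in duplicate.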

[8] = tested on: Rattus norvegicus; assay: Ex vivo displacement of [3H]ketanserin from 5HT2A receptor in Sprague-Dawley rat cerebral cortex at 1 mg/kg, po by imaging analysis; format: functional; method in brief: as §1
[9] = tested on: Rattus norvegicus; assay: Ex vivo displacement of [3H]pyrilamine from histamine H1 receptor in Sprague-Dawley rat cerebral cortex at 3 mg/kg, po by imaging analysis; format: functional
Method in brief: (§3)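 Rats were dosed orally (vehicle 0.5% HPMC) and brains removed 2 h later. 14 μm coronal sections were incubated with 1 nM [3H]pyrilamine in 50 mM Tris-HCl, pH 7.5, for 10 min at room temperature. Nonspecific binding with 10 μM pyrilamine. Phosphoimager read after 7 days; occupancy measured in cortex.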

[10] = tested on: Rattus norvegicus; assay: Hypnotic activity in Sprague-Dawley rat assessed as rapid eye movement latency period at 1 mg/kg, po administered during active phase; format: functional
Method in brief: (§4)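 Male Sprague-Dawley rats (275-300 g) carried implanted telemetric EEG/EMG transmitters and were used 3 weeks after surgery. Oral dosing (2 mL/kg) was given 6 h after lights off (CT18) in a randomized crossover versus vehicle. Recording ran for 5 h in 10 s epochs scored by FFT. n = 8, mean ± SEM; one-way ANOVA with Dunnett's test.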

[11] = Blood clearance in Sprague-Dawley rat at 1 mg/kg, iv and 3 mg/kg, po; format: ADME, organism-based; conditions: whole blood; method in brief: as §2
[12] = Volume of distribution at steady state in Sprague-Dawley rat at 1 mg/kg, iv and 3 mg/kg, po; format: ADME, organism-based; conditions: in vivo, read-out: Vdss; method in brief: as §2
[13] = tested on: Rattus norvegicus; assay: Hypnotic activity in Sprague-Dawley rat assessed as non-rapid eye movement latency period at 1 mg/kg, po administered during active phase; format: functional; method in brief: as §4
[14] = tested on: Rattus norvegicus; assay: Ex vivo displacement of [3H]pyrilamine from histamine H1 receptor in Sprague-Dawley rat cerebral cortex at 10 mg/kg, po by imaging analysis; format: functional; method in brief: as §3
[15] = tested on: Rattus norvegicus; assay: Ex vivo displacement of [3H]pyrilamine from histamine H1 receptor in Sprague-Dawley rat cerebral cortex at 1 mg/kg, po by imaging analysis; format: functional; method in brief: as §3
[16] = Cmax in Sprague-Dawley rat hypnotic model at 3 mg/kg, po administered during active phase measured after 2 hrs; format: ADME, organism-based; design: dose 3 mg/kg, route oral; conditions: in vivo
[17] = Plasma concentration at Tmax in Sprague-Dawley rat hypnotic model at 3 mg/kg, po administered during active phase; format: ADME, organism-based; design: dose 3 mg/kg, route oral
[18] = tested on: Rattus norvegicus; assay: Hypnotic activity in Sprague-Dawley rat assessed as non-rapid eye movement latency period at 3 mg/kg, po administered during active phase; format: functional; method in brief: as §4
[19] = Oral bioavailability in Sprague-Dawley rat at 3 mg/kg; format: ADME, organism-based; conditions: in vivo; method in brief: as §2
[20] = Ratio of drug level in brain to blood in Sprague-Dawley rat at 1 mg/kg, iv and 3 mg/kg, po; format: ADME, organism-based; conditions: read-out: BBR
Method in brief: (§5)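 Male Sprague-Dawley rats, cassette dosing, iv bolus or oral suspension. Blood and brain levels were measured by protein precipitation and HPLC-MS/MS. Brain:blood ratio was taken from AUC0-8h after oral dosing, or at 1 h after iv dosing for one compound.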

[21] = target: Cytochrome P450 2C9 (Homo sapiens, UniProt P11712); assay: Inhibition of human CYP2C9 transfected in bactosome expression system by spectrofluorimetry; format: ADME
Sequence of Cytochrome P450 2C9 (P11712 whole entry): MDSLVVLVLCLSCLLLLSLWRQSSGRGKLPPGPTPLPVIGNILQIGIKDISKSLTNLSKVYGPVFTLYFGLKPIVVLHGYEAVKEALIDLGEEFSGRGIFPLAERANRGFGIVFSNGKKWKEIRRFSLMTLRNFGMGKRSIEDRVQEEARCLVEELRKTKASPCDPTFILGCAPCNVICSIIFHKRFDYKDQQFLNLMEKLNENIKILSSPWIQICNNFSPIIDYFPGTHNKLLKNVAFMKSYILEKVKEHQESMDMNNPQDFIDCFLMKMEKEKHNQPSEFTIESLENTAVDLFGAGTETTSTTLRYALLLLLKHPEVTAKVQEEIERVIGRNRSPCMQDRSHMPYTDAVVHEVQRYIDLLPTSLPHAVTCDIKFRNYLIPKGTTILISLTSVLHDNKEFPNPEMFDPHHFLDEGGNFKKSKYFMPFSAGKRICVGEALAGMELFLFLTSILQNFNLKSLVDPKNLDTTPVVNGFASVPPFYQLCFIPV
Method in brief: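 Recombinant human CYP Bactosomes (0.1 mg/mL) in 50 mM phosphate buffer, pH 7.4. Compound at 0.1-10 μM was preincubated with fluorogenic substrate for 10 min at 37 °C, and the reaction was started with an NADPH regenerating system. Metabolite fluorescence was followed for 10 min. Substrates: 1A2 ethoxyresorufin 0.5 μM; 2C9 FCA 50 μM; 2C19 BMC 10 μM; 2D6 MMC 10 μM; 3A4 DEF 1 μM or 7-BQ 25 μM. Run in triplicate.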

[22] = Oral bioavailability in Sprague-Dawley rat at 1 mg/kg; format: ADME, organism-based; conditions: in vivo; method in brief: as §2
[23] = Volume of distribution at steady state in Sprague-Dawley rat at 0.5 mg/kg, iv and 1 mg/kg, po; format: ADME, organism-based; conditions: in vivo, read-out: Vdss; method in brief: as §2
[24] = Blood clearance in Sprague-Dawley rat at 0.5 mg/kg, iv and 1 mg/kg, po; format: ADME, organism-based; conditions: whole blood; method in brief: as §2
[25] = Ratio of drug level in brain to blood in Sprague-Dawley rat at 0.5 mg/kg, iv and 1 mg/kg, po; format: ADME, organism-based; conditions: read-out: BBR; method in brief: as §5
[26] = Cmax in Sprague-Dawley rat hypnotic model at 1 mg/kg, po administered during active phase measured after 2 hrs; format: ADME, organism-based; design: dose 1 mg/kg, route oral; conditions: in vivo
[27] = Half life in Sprague-Dawley rat at 0.5 mg/kg, iv and 1 mg/kg, po; format: ADME, organism-based; conditions: in vivo; method in brief: as §2

Compound | Activity [1] [%] | Activity [2] [%] | Cmax [3] [ng/mL] | IC50 [4] [µM] | Cmax [6] [ng/mL] | Ki [7] [µM] | Activity [8] [%] | Activity [9] [%] | Time [10] [min] | Time [13] [min] | Activity [14] [%] | Activity [15] [%] | Cmax [17] [ng/mL] | Time [18] [min] | IC50 [21] [µM] | bioavailability [22] [%] | Vd [23] [L/kg] | clearance [24] [mL/min/kg] | Kp [25] | half-life [27] [h] | also measured
O=C(O)C1CN(C2CC[C@]3(Cc4ccccc4Cc4ccccc43)C2)C1 (stereo partly drawn) | 47 | 24 | 1220 | > 50.1 | 127 | 0.00562 | 0.9 | 45 | 77.8 | 58.1 | 66 | 16 | 417 | 51.6 | > 10 | – | – | – | – | – | half-life [5]: 3.1 h; clearance [11]: 9 mL/min/kg; Vd [12]: 2.1 L/kg; Cmax [16]: 626 ng/mL; bioavailability [19]: 54%; Kp [20]: 0.1
O=C(O)C1CCN(C2CC[C@]3(Cc4ccccc4Cc4ccccc43)C2)CC1 (stereo partly drawn) | 18 | 5.6 | 755 | > 63.1 | 119 | 0.00468 | 0 | 35 | 83.6 | 69.8 | 55 | 30 | 303 | 51.4 | > 10 | 65 | 2.9 | 21 | 0.5 | 1.9 | Cmax [26]: 216 ng/mL
O=C(O)C1CN(C2CCC3(Cc4ccccc4Oc4ccccc43)C2)C1 (stereo not drawn) | – | – | – | > 50.1 | – | 0.0141 | – | – | 67 | 37.8 | – | – | – | 37.9 | > 10 | 100 | 1.9 | 13 | 0.2 | 1.9 | –

Reference: ChEMBL document CHEMBL1275351, “Novel spirotetracyclic zwitterionic dual H(1)/5-HT(2A) receptor antagonists for the treatment of sleep disorders” (J Med Chem, 2010)
